Laboratory results published in ChEMBL document CHEMBL2311269, “Identification of benzofuran-3-yl(phenyl)methanones as novel SIRT1 inhibitors: binding mode, inhibitory mechanism and biological action” (Eur J Med Chem, 2013).
Calls of active or inactive are those of the source. No cut-off for these calls is given here.

Assays:
[1] = molecular target: T1, NAD-dependent protein deacetylase sirtuin-1 (Homo sapiens, UniProt Q96EB6); assay: Inhibition of N-terminal His6-tagged SIRT1 coding region (156-664) (unknown origin) expressed in Escherichia coli BL21(DE3) using 31.25 uM ac-RHKKac-AMC and 750 uM NAD+ as substrate after 45 mins by fluorometric analysis
T1 sequence (Q96EB6 whole entry): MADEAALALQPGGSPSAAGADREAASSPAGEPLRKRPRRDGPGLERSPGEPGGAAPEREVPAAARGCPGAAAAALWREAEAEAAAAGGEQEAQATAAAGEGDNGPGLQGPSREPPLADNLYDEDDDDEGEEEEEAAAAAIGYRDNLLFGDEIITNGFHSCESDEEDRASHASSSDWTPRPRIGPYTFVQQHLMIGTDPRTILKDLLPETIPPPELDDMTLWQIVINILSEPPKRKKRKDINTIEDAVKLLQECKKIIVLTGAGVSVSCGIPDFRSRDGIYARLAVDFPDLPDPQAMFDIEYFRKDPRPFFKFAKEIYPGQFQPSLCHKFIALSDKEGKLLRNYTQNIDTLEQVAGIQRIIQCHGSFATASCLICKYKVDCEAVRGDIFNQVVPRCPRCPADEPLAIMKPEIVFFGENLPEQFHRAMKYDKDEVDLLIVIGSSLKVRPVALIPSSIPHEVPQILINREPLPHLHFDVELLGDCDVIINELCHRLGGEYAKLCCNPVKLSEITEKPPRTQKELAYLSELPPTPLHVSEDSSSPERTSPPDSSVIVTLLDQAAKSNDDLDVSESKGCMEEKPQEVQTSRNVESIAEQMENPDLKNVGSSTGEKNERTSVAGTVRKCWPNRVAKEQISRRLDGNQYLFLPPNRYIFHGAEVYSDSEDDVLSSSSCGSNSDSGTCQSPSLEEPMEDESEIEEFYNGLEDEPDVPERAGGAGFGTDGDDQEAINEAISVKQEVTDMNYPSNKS

[2] = molecular target: T2, NAD-dependent protein deacetylase sirtuin-1 (Homo sapiens) (UniProt Q96EB6); assay: Inhibition of N-terminal His6-tagged SIRT1 coding region (156-664) (unknown origin) expressed in Escherichia coli BL21(DE3) using 100 uM ac-RHKKac-AMC and 20 uM NAD+ as substrate after 45 mins by fluorometric analysis
T2 sequence (whole entry): T1 sequence (Q96EB6 whole entry)

MCF7 = assay: Effect on p53 protein level in human MCF7 cells at 1.2 to 100 uM after 6 hrs by Western blot analysis; type: functional, cell-based
How it was run: (§1)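 MCF-7 cells grown in DMEM with 10% fetal calf serum were treated with graded inhibitor concentrations. Lysate protein was run on a 9% gel, transferred to nitrocellulose, blocked 1 h at room temperature in 5% milk/TBST, and probed for acetyl-p53 and total p53.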

[3] = molecular target: T2, NAD-dependent protein deacetylase sirtuin-1 (Homo sapiens); assay: Inhibition of SIRT1-mediated p53 deacetylation in human MCF7 cells after 6 hrs by Western blot analysis; type: cell-based; how it was run: as §1
[4] = molecular target: T3, NAD-dependent protein deacetylase sirtuin-1 (Homo sapiens, UniProt Q96EB6, I347A); assay: Mixed type inhibition of N-terminal His6-tagged SIRT1 I347A mutant (unknown origin) expressed in Escherichia coli BL21(DE3) using NAD+ as substrate by Lineweaver-Burk plot analysis in presence of ac-RHKKac-AMC
How it was run: (§2)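 Velocities of each SIRT1 point mutant were measured at varied inhibitor concentrations with NAD+ varied and peptide present. Reciprocal velocities were plotted against 1/[NAD+], the slopes were replotted versus inhibitor concentration, and Ki was taken from the x-intercepts of these secondary plots.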

[5] = molecular target: T4, NAD-dependent protein deacetylase sirtuin-1 (Homo sapiens, UniProt Q96EB6, F312L); assay: Mixed type inhibition of N-terminal His6-tagged SIRT1 F312L mutant (unknown origin) expressed in Escherichia coli BL21(DE3) using NAD+ as substrate by Lineweaver-Burk plot analysis in presence of ac-RHKKac-AMC; how it was run: as §2
[6] = molecular target: T5, NAD-dependent protein deacetylase sirtuin-1 (Homo sapiens, UniProt Q96EB6, N346A); assay: Mixed type inhibition of N-terminal His6-tagged SIRT1 N346A mutant (unknown origin) expressed in Escherichia coli BL21(DE3) using NAD+ as substrate by Lineweaver-Burk plot analysis in presence of ac-RHKKac-AMC; how it was run: as §2
[7] = molecular target: T3, NAD-dependent protein deacetylase sirtuin-1; assay: Inhibition of N-terminal His6-tagged SIRT1 I347A mutant (unknown origin) expressed in Escherichia coli BL21(DE3) using ac-RHKKac-AMC as substrate after 45 mins by fluorometric analysis
How it was run: (§3)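 Mutant SIRT1 enzyme levels were set to give the same deacetylase activity as wild type. The AMC-peptide/NAD+ fluorogenic assay ran in Tris pH 8.0 buffer for 45 min at room temperature, followed by nicotinamide stop, trypsin development and a 340/490 nm fluorescence read. IC50 was obtained by curve fitting.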

[8] = molecular target: T5, NAD-dependent protein deacetylase sirtuin-1; assay: Inhibition of N-terminal His6-tagged SIRT1 N346A mutant (unknown origin) expressed in Escherichia coli BL21(DE3) using ac-RHKKac-AMC as substrate after 45 mins by fluorometric analysis; how it was run: as §3
[9] = molecular target: T4, NAD-dependent protein deacetylase sirtuin-1; assay: Inhibition of N-terminal His6-tagged SIRT1 F312L mutant (unknown origin) expressed in Escherichia coli BL21(DE3) using ac-RHKKac-AMC as substrate after 45 mins by fluorometric analysis; how it was run: as §3
[10] = molecular target: T6, NAD-dependent protein deacetylase sirtuin-1 (Homo sapiens, UniProt Q96EB6, F273L); assay: Inhibition of N-terminal His6-tagged SIRT1 F273L mutant (unknown origin) expressed in Escherichia coli BL21(DE3) using ac-RHKKac-AMC as substrate after 45 mins by fluorometric analysis; how it was run: as §3
[11] = system: T7, NAD-dependent protein deacetylase sirtuin-3, mitochondrial (Homo sapiens), Q9NTG7 [L195F]; assay: Inhibition of N-terminal His6-tagged SIRT3 L195F mutant (unknown origin) expressed in Escherichia coli BL21(DE3) using ac-RHKKac-AMC as substrate at 50 to 100 uM after 45 mins by fluorometric analysis
T7 sequence (whole entry): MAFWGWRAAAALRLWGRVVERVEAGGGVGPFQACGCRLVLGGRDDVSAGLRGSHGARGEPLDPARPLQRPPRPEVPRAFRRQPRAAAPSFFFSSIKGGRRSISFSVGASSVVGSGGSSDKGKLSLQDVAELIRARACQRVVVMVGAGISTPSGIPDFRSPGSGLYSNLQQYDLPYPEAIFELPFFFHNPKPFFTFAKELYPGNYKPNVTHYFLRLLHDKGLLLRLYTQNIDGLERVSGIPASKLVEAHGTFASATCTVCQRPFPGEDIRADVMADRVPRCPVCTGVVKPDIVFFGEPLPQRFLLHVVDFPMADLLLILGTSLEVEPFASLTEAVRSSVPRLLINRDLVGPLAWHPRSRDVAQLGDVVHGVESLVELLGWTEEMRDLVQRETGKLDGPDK

[12] = molecular target: T1, NAD-dependent protein deacetylase sirtuin-1; assay: Mixed-type inhibition of N-terminal His6-tagged SIRT1 coding region (156-664) (unknown origin) expressed in Escherichia coli BL21(DE3) using NAD+ as substrate by Lineweaver-Burk plot analysis in presence of ac-RHKKac-AMC
How it was run: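 With ac-RHKK(ac)-AMC held fixed, NAD+ was varied at several inhibitor concentrations. Fluorogenic deacetylation velocities were analysed by Lineweaver–Burk plots against NAD+ concentration.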

[13] = molecular target: T2, NAD-dependent protein deacetylase sirtuin-1 (Homo sapiens); assay: Noncompetitive inhibition of N-terminal His6-tagged SIRT1 coding region (156-664) (unknown origin) expressed in Escherichia coli BL21(DE3) using ac-RHKKac-AMC as substrate by Lineweaver-Burk plot analysis in presence of NAD+
[14] = molecular target: T2, NAD-dependent protein deacetylase sirtuin-1 (Homo sapiens); assay: Reversible inhibition of N-terminal His6-tagged SIRT1 coding region (156-664) (unknown origin) expressed in Escherichia coli BL21(DE3) using ac-RHKKac-AMC as substrate incubated at 10-fold IC50 for 30 mins followed by 100-fold dilution measured up to 40 mins by fluorometric analysis
How it was run: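 Enzyme was preincubated with inhibitor or DMSO at room temperature for 30 min, then rapidly diluted 100-fold into reaction buffer containing NAD+ and ac-RHKK(ac)-AMC. Deacetylated product was monitored over time, and the slope of the inhibitor curve was compared with the DMSO control.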

[15] = molecular target: T6, NAD-dependent protein deacetylase sirtuin-1; assay: Mixed type inhibition of N-terminal His6-tagged SIRT1 F273L mutant (unknown origin) expressed in Escherichia coli BL21(DE3) using NAD+ as substrate by Lineweaver-Burk plot analysis in presence of ac-RHKKac-AMC; how it was run: as §2

T3 sequence (Q96EB6 2-747 I347A limits assumed): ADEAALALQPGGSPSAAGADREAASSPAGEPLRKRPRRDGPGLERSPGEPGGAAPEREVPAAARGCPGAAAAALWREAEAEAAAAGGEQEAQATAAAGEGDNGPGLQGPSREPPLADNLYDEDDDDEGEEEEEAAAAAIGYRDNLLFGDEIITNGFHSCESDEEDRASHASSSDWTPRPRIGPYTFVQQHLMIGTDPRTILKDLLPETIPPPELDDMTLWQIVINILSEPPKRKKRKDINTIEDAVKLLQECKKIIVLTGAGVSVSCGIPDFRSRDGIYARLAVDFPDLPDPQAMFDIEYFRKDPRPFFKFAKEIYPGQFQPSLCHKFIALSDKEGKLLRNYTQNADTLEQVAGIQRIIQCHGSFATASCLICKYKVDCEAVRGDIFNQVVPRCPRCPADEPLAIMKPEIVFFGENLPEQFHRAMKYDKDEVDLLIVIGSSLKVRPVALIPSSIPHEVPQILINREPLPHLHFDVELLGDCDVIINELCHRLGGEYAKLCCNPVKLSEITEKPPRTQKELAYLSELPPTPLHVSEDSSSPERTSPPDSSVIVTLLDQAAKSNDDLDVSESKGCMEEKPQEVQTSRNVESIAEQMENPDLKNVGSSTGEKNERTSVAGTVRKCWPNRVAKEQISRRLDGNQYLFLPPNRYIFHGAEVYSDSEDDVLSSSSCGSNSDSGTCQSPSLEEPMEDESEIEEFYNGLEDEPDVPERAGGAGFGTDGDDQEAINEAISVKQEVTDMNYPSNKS
T4 sequence (Q96EB6 2-747 F312L limits assumed): as the sequence (Q96EB6 2-747 I347A limits assumed) above, with F311L, A346I counted along it
T6 sequence (Q96EB6 2-747 F273L limits assumed): as the sequence (Q96EB6 2-747 I347A limits assumed) above, with F272L, A346I counted along it
T5 sequence (Q96EB6 2-747 N346A limits assumed): as the sequence (Q96EB6 2-747 I347A limits assumed) above, with N345A, A346I counted along it

SMILES: O=C(c1ccc(Br)cc1)c1coc2ccc(O)cc12
- IC50 [1]: 240 µM

SMILES: Cc1cc2occ(C(=O)c3ccc(Cl)cc3)c2cc1O
- IC50 [1]: 88 µM

SMILES: COc1ccc(OC)c(C(=O)c2coc3cc(Br)c(O)c(Br)c23)c1
- IC50 [1]: > 300 µM

SMILES: O=C(c1ccc(Br)cc1)c1coc2c1cc(O)c1ccccc12
- IC50 [1]: 146 µM

SMILES: O=C(c1ccccc1)c1coc2ccc(O)c(CN3CCOCC3)c12
- IC50 [1]: > 300 µM

SMILES: Cc1ccc(C(=O)c2coc3c2cc(O)c2ccccc23)cc1
- IC50 [1]: > 300 µM

SMILES: O=C(c1ccccc1)c1coc2c1cc(O)c1ccccc12
- IC50 [1]: > 300 µM

SMILES: Cc1oc2ccc(O)cc2c1C(=O)c1ccc(Br)cc1
- IC50 [1]: 243 µM

SMILES: O=C(c1ccc(OCc2ccccc2)cc1)c1coc2cc(Br)c(O)c(Br)c12
- IC50 [1]: > 300 µM

SMILES: COc1ccc(O)c(C(=O)c2coc3ccc(O)cc23)c1
- IC50 [1]: 45.1 µM

SMILES: COc1ccc(C(=O)c2coc3c2cc(O)c2ccccc23)cc1
- IC50 [1]: 256 µM

SMILES: O=C(c1cccc(O)c1)c1coc2ccc(O)cc12
- IC50 [1]: 31.2 µM

SMILES: COc1cc2c(C(=O)c3ccc(Br)cc3)c(C)oc2c2ccccc12
- IC50 [1]: > 300 µM

SMILES: COc1ccc(O)cc1C(=O)c1coc2ccc(O)cc12
- IC50 [1]: 41.7 µM

SMILES: O=C(c1ccccc1)c1coc2cc(Br)c(O)c(Br)c12
- IC50 [1]: 198 µM

SMILES: COc1ccc(OC)c(C(=O)c2coc3ccc(O)c(CN4CCOCC4)c23)c1
- IC50 [1]: > 300 µM

SMILES: COc1ccc(OC)c(C(=O)c2coc3ccc(OC(C)=O)cc23)c1
- IC50 [1]: > 300 µM

SMILES: O=C(c1ccccc1O)c1coc2ccc(O)cc12
- IC50 [1]: 71.4 µM

SMILES: CC(=O)Oc1ccc2occ(C(=O)c3ccccc3)c2c1
- IC50 [1]: > 300 µM

SMILES: COc1ccc(OC)c(C(=O)c2coc3ccc(O)cc23)c1
- IC50 [1]: > 300 µM

SMILES: O=C(c1cc(O)ccc1O)c1coc2ccc(O)cc12
- inhibition [2]: Active
- Activity (MCF7): inactive
- inhibition [3]: Dose-dependent effect
- Ki [4]: 174 µM
- Ki [5]: 254 µM
- Ki [6]: 253 µM
- IC50 [7]: 421 µM
- IC50 [8]: 283 µM
- IC50 [9]: 550 µM
- IC50 [10]: 491 µM
- inhibition [11]: Active
- Ki [12]: 0.8 µM
- inhibition [13]: Active
- inhibition [14]: Active
- IC50 [1]: 2.8 µM
- Ki [15]: 219 µM
